Results as given in ChEMBL document CHEMBL4219101, “Discovery of 18β-glycyrrhetinic acid conjugated aminobenzothiazole derivatives as Hsp90-Cdc37 interaction disruptors that inhibit cell migration and reverse drug resistance” (Bioorg Med Chem, 2018).
Activity calls are given as the source filed them. The rule behind the calls is not given here.

What was measured:
A549 [1] = experiment: Induction of apoptosis in human A549 cells assessed as intracellular ROS levels at 5 uM after 24 hrs by FITC-DCF-DA-fluorescence based flow cytometry (reference value: 0.832%); type: functional
Summary of the method: (§1)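 A549 cells exposed to 5 and 10 µM for 24 h, untreated cells as control. Collected, washed with ice-cold PBS and loaded with DCFH-DA in cell-free medium for 20 min at 37 °C in the dark, then washed. Fluorescence measured by flow cytometry at 485 nm excitation and 538 nm emission. Mean ± S.D. of three independent experiments.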

A549 [2] = experiment: Antiproliferative activity against human A549 cells after 48 hrs by MTT assay; type: functional, cell-based; settings: A549, 48 h
Summary of the method: (§2)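 Cells in log phase seeded at about 1.0 × 10^5 cells/mL in 96-well plates, left 12 h at 37 °C, 5% CO2. Compounds dissolved in DMSO, added at 2.5, 5, 10, 20 and 50 µM, 48 h exposure. Absorbance read at 570/630 nm dual wavelength. Survival expressed relative to negative control. IC50 by Bliss method (n = 5), tests done in triplicate.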

[3] = target: T1, Heat shock protein HSP90 (Homo sapiens) (UniProt P07900+P08238); experiment: Inhibition of HSP90 in human A549 cells assessed as downregulation of phosphorylated akt expression after 24 hrs by Western blot analysis; type: cell-based
Summary of the method: (§3)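 A549 cells exposed for 24 h, with geldanamycin as comparator. Whole-cell lysates separated by SDS-PAGE and immunoblotted for the named proteins. β-actin used as reference.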

[4] = Inhibition of HSP90/Cdc37 interaction in human doxorubicin-resistant NCI-H460 cells assessed as reduction in cell proliferation after 48 hrs by MTT assay; settings: NCI-H460, 48 h; summary of the method: as §2
A549 [5] = experiment: Induction of apoptosis in human A549 cells assessed as increase in number of nuclei containing condensed chromatin at 5 to 10 uM after 24 hrs by Hoechest 33258-staining based fluorescence microscopy; type: functional, cell-based
Summary of the method: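 5.0 × 10^5 A549 cells per well exposed to 5 and 10 µM for 24 h, untreated cells as control. Fixed in 4% paraformaldehyde for 30 min, washed with ice-cold PBS and stained with Hoechst 33258 for 20 min in the dark. Condensed nuclei imaged by fluorescence microscopy at 350 nm excitation and 460 nm emission, 200× magnification.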

A549 [6] = experiment: Induction of apoptosis in human A549 cells assessed as upregulation of cleaved caspase-3 protein expression after 24 hrs by Western blot analysis; type: functional, cell-based
Summary of the method: (§4)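 A549 cells exposed to 5 and 10 µM for 24 h. Lysates cleared at 20000g, protein quantified by BCA and equal amounts run on 12% SDS-PAGE, then transferred to PVDF. Blocked in 5% skim milk in TBST. Probed overnight at 4 °C with antibodies to Bcl-2, Bax, caspase-9, caspase-3 and β-actin (loading reference). Chemiluminescent detection. Three independent experiments.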

A549 [7] = experiment: Cell cycle arrest in human A549 cells assessed as accumulation at G1 phase at 5 uM after 48 hrs by propidium iodide staining-based flow cytometry (reference value: 70.16%); type: functional
[8] = target: T1, Heat shock protein HSP90 (Homo sapiens); experiment: Inhibition of HSP90 in human A549 cells assessed as downregulation of CDK4 expression after 24 hrs by Western blot analysis; type: cell-based; summary of the method: as §3
A549 [9] = experiment: Induction of apoptosis in human A549 cells assessed as intracellular ROS levels at 10 uM after 24 hrs by FITC-DCF-DA-fluorescence based flow cytometry (reference value: 0.832%); type: functional; summary of the method: as §1
[10] = target: Heat shock protein HSP 90-alpha/Hsp90 co-chaperone Cdc37 (Homo sapiens) (UniProt P07900+Q16543); experiment: Inhibition of HSP90alpha/Cdc37 interaction in human A549 cells assessed as upregulation of HSP90alpha expression at 5 to 10 uM after 24 hrs by Western blot analysis; type: cell-based; summary of the method: as §3
A549 [11] = experiment: Induction of apoptosis in human A549 cells assessed as downregulation of Bcl2 protein expression after 24 hrs by Western blot analysis; type: functional, cell-based; summary of the method: as §4
Homo sapiens = species on record: Homo sapiens; experiment: Inhibition of HSP90/Cdc37 interaction assessed as reversal of drug resistance by measuring ratio of IC50 for human doxorubicin-resistant NCI-H460 cells to IC50 for human NCI-H460 cells
Summary of the method: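 Resistance factor is the ratio of IC50 in NCI-H460/DOX cells to IC50 in parental NCI-H460 cells. […] Values are mean ± SD of five separate experiments. Doxorubicin serves as the positive control.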

[12] = target: T1, Heat shock protein HSP90 (Homo sapiens); experiment: Inhibition of HSP90 in human A549 cells assessed as induction of HSP70 expression after 24 hrs by Western blot analysis; type: cell-based; summary of the method: as §3
A549 [13] = experiment: Induction of apoptosis in human A549 cells assessed as late apoptotic cells at 10 uM after 24 hrs by Annexin-V FITC/propidium iodide staining based flow cytometry (reference value: 0.030%)
A549 [14] = experiment: Cell cycle arrest in human A549 cells assessed as accumulation at S phase at 5 uM after 48 hrs by propidium iodide staining-based flow cytometry (reference value: 19.62%); type: functional
A549 [15] = experiment: Induction of apoptosis in human A549 cells assessed as viable cells at 5 uM after 24 hrs by Annexin-V FITC/propidium iodide staining based flow cytometry (reference value: 97.6%); settings: A549, 24 h
[16] = Inhibition of His-tagged full-length Hsp90 (unknown origin)/GST-tagged Cdc37M (unknown origin) interaction after 1 hr by HTRF assay; parameters: species or system Homo sapiens
Summary of the method: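 TR-FRET in PBS containing 400 mM KF, pH 7.3. His-tagged full-length Hsp90 and GST-Cdc37M, each 250 nM final, incubated with compound for 1 h at 37 °C. Anti-GST-Cryptate and anti-6His-XL665 then added for a further 0.5 h at 37 °C. Excitation 320 nm, emission 665/620 nm, reported as ratio ×10,000. Negative and blank controls run in each assay.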

[17] = target: T1, Heat shock protein HSP90 (Homo sapiens); experiment: Inhibition of HSP90 in human A549 cells assessed as induction of HSP27 expression after 24 hrs by Western blot analysis; type: cell-based; summary of the method: as §3
A549 [18] = experiment: Cell cycle arrest in human A549 cells assessed as accumulation at S phase at 10 uM after 48 hrs by propidium iodide staining-based flow cytometry (reference value: 19.62%); type: functional
HepG2 = experiment: Antiproliferative activity against human HepG2 cells after 48 hrs by MTT assay; type: functional, cell-based; settings: HepG2, 48 h; summary of the method: as §2
A549 [19] = experiment: Cell cycle arrest in human A549 cells assessed as accumulation at G1 phase at 10 uM after 48 hrs by propidium iodide staining-based flow cytometry (reference value: 70.16%); type: functional
A549 [20] = experiment: Induction of apoptosis in human A549 cells after 24 hrs by Annexin-V FITC/propidium iodide staining based flow cytometry
A549 [21] = experiment: Induction of apoptosis in human A549 cells assessed as upregulation of cleaved caspase-9 protein expression after 24 hrs by Western blot analysis; type: functional, cell-based; summary of the method: as §4
HCT-116 = experiment: Antiproliferative activity against human HCT116 cells after 48 hrs by MTT assay; type: functional, cell-based; settings: HCT-116, 48 h; summary of the method: as §2
A549 [22] = experiment: Cell cycle arrest in human A549 cells assessed as accumulation at G2 phase at 10 uM after 48 hrs by propidium iodide staining-based flow cytometry (reference value: 10.22%); type: functional

Sequence of Heat shock protein HSP 90-alpha/Hsp90 co-chaperone Cdc37 (Homo sapiens) (Q16543 whole entry, looked up, other chains not shown): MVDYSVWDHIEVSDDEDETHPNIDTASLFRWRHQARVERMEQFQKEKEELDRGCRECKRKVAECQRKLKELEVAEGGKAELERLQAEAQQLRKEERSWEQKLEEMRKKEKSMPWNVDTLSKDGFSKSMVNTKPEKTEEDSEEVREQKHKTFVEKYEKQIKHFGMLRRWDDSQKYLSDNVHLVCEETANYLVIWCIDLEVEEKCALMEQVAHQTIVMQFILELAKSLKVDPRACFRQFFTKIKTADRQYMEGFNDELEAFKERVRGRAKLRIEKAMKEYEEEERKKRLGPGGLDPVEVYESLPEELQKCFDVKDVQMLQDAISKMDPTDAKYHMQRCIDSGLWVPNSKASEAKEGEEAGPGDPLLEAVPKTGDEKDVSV

CCOC(=O)[C@@]1(C)CC[C@]2(C)CC[C@]3(C)C(=CC(=O)[C@@H]4[C@@]5(C)CC[C@H](OC(=O)CCC(=O)Nc6nc7ccc(F)cc7s6)C(C)(C)[C@@H]5CC[C@]43C)[C@@H]2C1
Activity (A549 [1]): 13.6%
IC50 (A549 [2]): 4.04 µM
inhibition [3]: Dose-dependent effect
IC50 [4]: 10.1 µM
Activity (A549 [5]): Dose-dependent effect
Activity (A549 [6]): Dose-dependent effect
Activity (A549 [7]): 52.92%
inhibition [8]: Dose-dependent effect
Activity (A549 [9]): 67.5%
inhibition [10]: Active
Activity (A549 [11]): Dose-dependent effect
Ratio IC50 (Homo sapiens): 1.36
inhibition [12]: Dose-dependent effect
Activity (A549 [13]): 6.07%
Activity (A549 [14]): 34.09%
viability at 5 µM (A549 [15]): 85.5%
IC50 [16]: 0.14 µM
inhibition [17]: Dose-dependent effect
Activity (A549 [18]): 40.35%
IC50 (HepG2): 10.6 µM
Activity (A549 [19]): 47.14%
Activity (A549 [20]): Dose-dependent effect
Activity (A549 [21]): Dose-dependent effect
IC50 (HCT-116): 7.97 µM
Activity (A549 [22]): 12.51%
